Active and inactive are the calls of the source. No cut-off for these calls is given here.
Columns and labels:
[1] = target: T1, Protein deacetylase HDAC6 (Homo sapiens, UniProt Q9UBN7); test: Inhibition of recombinant human full length N-terminal GST-tagged HDAC6 expressed in baculovirus infected Sf9 cells using Z-(Ac)Lys-AMC as substrate measured after 90 mins by fluorescence assay
T1 sequence (Q9UBN7 whole entry): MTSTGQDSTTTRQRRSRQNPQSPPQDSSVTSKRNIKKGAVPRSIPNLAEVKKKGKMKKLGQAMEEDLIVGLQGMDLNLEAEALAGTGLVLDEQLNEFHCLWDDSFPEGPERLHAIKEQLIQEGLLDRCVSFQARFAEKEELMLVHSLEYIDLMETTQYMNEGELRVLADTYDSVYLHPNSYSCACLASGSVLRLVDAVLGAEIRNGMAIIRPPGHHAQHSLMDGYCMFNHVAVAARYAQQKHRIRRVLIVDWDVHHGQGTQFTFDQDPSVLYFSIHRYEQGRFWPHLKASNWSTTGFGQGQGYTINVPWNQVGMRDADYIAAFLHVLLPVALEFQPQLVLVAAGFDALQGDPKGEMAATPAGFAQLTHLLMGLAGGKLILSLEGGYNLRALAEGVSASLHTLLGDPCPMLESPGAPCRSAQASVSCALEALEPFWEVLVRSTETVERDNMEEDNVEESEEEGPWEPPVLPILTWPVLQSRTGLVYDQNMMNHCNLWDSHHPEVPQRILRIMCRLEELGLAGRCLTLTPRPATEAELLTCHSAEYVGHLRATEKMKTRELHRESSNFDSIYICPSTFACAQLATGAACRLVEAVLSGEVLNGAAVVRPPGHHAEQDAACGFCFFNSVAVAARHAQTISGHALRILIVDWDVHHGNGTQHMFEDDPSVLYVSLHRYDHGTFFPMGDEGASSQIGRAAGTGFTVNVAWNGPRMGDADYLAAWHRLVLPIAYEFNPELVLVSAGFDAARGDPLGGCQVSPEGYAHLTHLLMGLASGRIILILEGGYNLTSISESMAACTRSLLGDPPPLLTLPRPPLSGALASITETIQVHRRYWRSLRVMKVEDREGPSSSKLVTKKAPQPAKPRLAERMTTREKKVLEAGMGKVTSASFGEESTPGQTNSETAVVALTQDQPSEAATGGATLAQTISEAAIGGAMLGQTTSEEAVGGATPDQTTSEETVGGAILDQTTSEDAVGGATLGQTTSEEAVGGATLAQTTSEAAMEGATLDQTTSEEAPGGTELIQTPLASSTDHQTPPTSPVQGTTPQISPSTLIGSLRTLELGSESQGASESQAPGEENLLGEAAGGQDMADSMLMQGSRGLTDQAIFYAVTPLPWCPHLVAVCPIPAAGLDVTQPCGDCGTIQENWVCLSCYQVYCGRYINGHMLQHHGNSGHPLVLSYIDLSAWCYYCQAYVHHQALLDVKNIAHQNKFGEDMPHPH

[2] = target: T2, HDAC1 (histone deacetylase 1) (Homo sapiens, UniProt Q13547); test: Inhibition of recombinant human C-terminal FLAG/His-tagged HDAC1 (1 to 482 residues) expressed in Sf9 insect cells at 50 uM using Z-(Ac)Lys-AMC as substrate measured after 90 mins by fluorescence assay relative to control; conditions: probe Z-(Ac)Lys-AMC
Procedure, shortened: (§1)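 Incubated with inhibitor in DMSO and fluorogenic substrate Z-(Ac)Lys-AMC (126 µM, as added) for 90 min at 37 °C. Stopped with trichostatin A plus trypsin for 30 min at 37 °C; fluorescence read at ex 390/em 460 nm.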

[3] = target: T2, HDAC1 (histone deacetylase 1); test: Inhibition of recombinant human C-terminal FLAG/His-tagged HDAC1 (1 to 482 residues) expressed in Sf9 insect cells at 25 uM using Z-(Ac)Lys-AMC as substrate measured after 90 mins by fluorescence assay relative to control; conditions: probe Z-(Ac)Lys-AMC; procedure, shortened: as §1
[4] = target: T2, HDAC1 (histone deacetylase 1); test: Inhibition of recombinant human C-terminal FLAG/His-tagged HDAC1 (1 to 482 residues) expressed in Sf9 insect cells at 10 uM using Z-(Ac)Lys-AMC as substrate measured after 90 mins by fluorescence assay relative to control; conditions: probe Z-(Ac)Lys-AMC; procedure, shortened: as §1
[5] = target: T2, HDAC1 (histone deacetylase 1); test: Inhibition of recombinant human C-terminal FLAG/His-tagged HDAC1 (1 to 482 residues) expressed in Sf9 insect cells at 1 uM using Z-(Ac)Lys-AMC as substrate measured after 90 mins by fluorescence assay relative to control; conditions: probe Z-(Ac)Lys-AMC; procedure, shortened: as §1
Histone deacetylase 1 = Histone deacetylase 1 (Homo sapiens, UniProt Q13547); test: Inhibition of recombinant human C-terminal FLAG/His-tagged HDAC1 (1 to 482 residues) expressed in Sf9 insect cells using Z-(Ac)Lys-AMC as substrate measured after 90 mins by fluorescence assay; procedure, shortened: as §1
NIH3T3 = test: Cytotoxicity against mouse NIH/3T3 cells assessed as reduction in cell viability after 24 hrs by neutral red uptake assay; type: cell-based; conditions: NIH3T3, 24 h
Procedure, shortened: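 NIH3T3 fibroblasts seeded at 5 x 10^4 per well and cultured 24 h at 37 °C, 5% CO2. DMSO-solubilized samples added at 8 to 160 µM for 24 h; medium as negative control. Neutral Red medium applied 3 h, dye desorbed in acetic acid/ethanol, absorbance read at 540 nm. Three experiments, six replicates per concentration; viability normalized to % control.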

[6] = Solubility of compound in pH 3 buffer at 250 uM measured after 24 hrs by HPLC/UV/DAD method; type: physicochemical; conditions: pH 3, 24 h
Procedure, shortened: (§2)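 10 mM DMSO stock diluted to 250 µM (2.5% DMSO) in 50 mM acetic acid, pH 3.0, and shaken 24 h at 25 °C. For solubility, samples filtered, diluted 1:2, quantified by HPLC-UV at 254 nm against a standard. For stability, percent remaining taken as the 24 h peak area over the T0 peak area. Triplicate analyses averaged.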

[7] = Stability of compound in pH 3 buffer assessed as parent compound remaining at 250 uM measured after 24 hrs by HPLC/UV/DAD method; type: physicochemical; conditions: read-out: Stabilty; procedure, shortened: as §2
[8] = Mutagenicity in Salmonella typhimurium TA98 at 5 to 230 uM measured after 90 mins in presence of rat liver S9 fraction by Ames test; type: toxicity, subcellular; conditions: salmonella enterica subsp. enterica serovar typhimurium, s9, 1.5 h, dose 5-230 µM
[9] = Mutagenicity in Salmonella typhimurium TA100 at 5 to 230 uM measured after 90 mins in presence of rat liver S9 fraction by Ames test; type: toxicity, subcellular; conditions: salmonella enterica subsp. enterica serovar typhimurium, s9, 1.5 h, dose 5-230 µM
[10] = Mutagenicity in Salmonella typhimurium TA98 at 5 to 230 uM measured after 90 mins in absence of rat liver S9 fraction by Ames test; type: toxicity; conditions: salmonella enterica subsp. enterica serovar typhimurium, 1.5 h, dose 5-230 µM
[11] = Mutagenicity in Salmonella typhimurium TA100 at 5 to 230 uM measured after 90 mins in absence of rat liver S9 fraction by Ames test; type: toxicity; conditions: salmonella enterica subsp. enterica serovar typhimurium, s9, 1.5 h, dose 5-230 µM
HCT-116 [12] = test: Cytotoxicity against human HCT-116 cells assessed as reduction in cell viability measured after 24 hrs by MTT assay; type: functional, cell-based; conditions: HCT-116, 24 h
Procedure, shortened: (§3)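 HCT-116 cells grown in DMEM with 10% FBS, 2 mM L-glutamine and antibiotics. 2.5×10^4 cells/well treated in triplicate at 50, 25, 10, 5 and 1 µM for 12, 24 or 48 h. Then MTT 0.5 mg/ml for 3 h, supernatant removed, formazan dissolved in isopropanol, absorbance read at 570 nm. IC50 derived from the concentration series.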

HCT-116 [13] = test: Cytotoxicity against human HCT-116 cells assessed as reduction in cell viability measured after 48 hrs by MTT assay; type: functional, cell-based; conditions: HCT-116, 48 h; procedure, shortened: as §3
U-937 [14] = test: Cytotoxicity against human U-937 cells assessed as reduction in cell viability measured after 48 hrs by MTT assay; type: functional, cell-based; conditions: U-937, 48 h
Procedure, shortened: (§4)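 U937 cells grown in RPMI-1640 with 10% FBS, 2 mM L-glutamine and penicillin-streptomycin. 2.5×10^4 cells/well treated in triplicate at 50, 25, 10, 5 and 1 µM for 12, 24 or 48 h. MTT 0.5 mg/ml added for 3 h, plate centrifuged 5 min at 1200 rpm, crystals dissolved in isopropanol, A570 read. IC50 derived from the concentration series.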

HCT-116 [15] = test: Cytotoxicity against human HCT-116 cells assessed as cell viability at 50 uM measured after 48 hrs by MTT assay relative to control; type: functional; conditions: read-out: Activity; procedure, shortened: as §3
U-937 [16] = test: Cytotoxicity against human U-937 cells assessed as reduction in cell proliferation at 50 uM measured after 48 hrs by MTT assay relative to control; type: functional; set-up: scale not given: the % may be the effect or the level left; procedure, shortened: as §4
[17] = target: T3, Protein deacetylase HDAC6 (Homo sapiens) (UniProt Q9UBN7); test: Inhibition of HDAC6 in human HCT-116 cells assessed as increase in alpha-tubulin acetylation at 10 uM measured after 12 to 24 hrs by Western blot analysis relative to control; type: cell-based; conditions: time 12-24 hrs
T3 sequence (whole entry): T1 sequence (Q9UBN7 whole entry)
Procedure, shortened: (§5)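 HCT-116 or U937 cells treated at 10 µM for 12 and 24 h. […] Western blot used 40 µg total protein or 5 µg acid-extracted histone. Blots probed for cleaved PARP, acetylated tubulin, H3K9/14ac and Hsp90(AcLys294), normalized to GAPDH or H4. Compared with control cells by one-way ANOVA and Dunnett's test.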

[18] = target: T3, Protein deacetylase HDAC6 (Homo sapiens); test: Inhibition of HDAC6 in human U-937 cells assessed as increase in alpha-tubulin acetylation at 10 uM measured after 12 to 24 hrs by Western blot analysis relative to control; type: cell-based; conditions: time 12-24 hrs; procedure, shortened: as §5
[19] = Inhibition of HDAC1/2/3/8 in human HCT-116 cells assessed as increase in H3K9/14 acetylation at 10 uM measured after 12 to 24 hrs by Western blot analysis relative to control; type: cell-based; conditions: hct-116, 10 µM, time 12-24 hrs; procedure, shortened: as §5
[20] = Inhibition of HDAC1/2/3/8 in human U-937 cells assessed as increase in H3K9/14 acetylation at 10 uM measured after 12 to 24 hrs by Western blot analysis; type: cell-based; conditions: u-937, 10 µM, time 12-24 hrs; procedure, shortened: as §5
[21] = target: T3, Protein deacetylase HDAC6 (Homo sapiens); test: Inhibition of HDAC6 in human HCT-116 cells assessed as increase in Hsp90(AcLys294) acetylation at 10 uM measured after 12 to 24 hrs by Western blot analysis; type: cell-based; conditions: time 12-24 hrs; procedure, shortened: as §5
[22] = target: T3, Protein deacetylase HDAC6 (Homo sapiens); test: Inhibition of HDAC6 in human U-937 cells assessed as increase in Hsp90(AcLys294) acetylation at 10 uM measured after 12 to 24 hrs by Western blot analysis; type: cell-based; conditions: time 12-24 hrs; procedure, shortened: as §5

T2 sequence (Q13547 whole entry, the tested form may be a part): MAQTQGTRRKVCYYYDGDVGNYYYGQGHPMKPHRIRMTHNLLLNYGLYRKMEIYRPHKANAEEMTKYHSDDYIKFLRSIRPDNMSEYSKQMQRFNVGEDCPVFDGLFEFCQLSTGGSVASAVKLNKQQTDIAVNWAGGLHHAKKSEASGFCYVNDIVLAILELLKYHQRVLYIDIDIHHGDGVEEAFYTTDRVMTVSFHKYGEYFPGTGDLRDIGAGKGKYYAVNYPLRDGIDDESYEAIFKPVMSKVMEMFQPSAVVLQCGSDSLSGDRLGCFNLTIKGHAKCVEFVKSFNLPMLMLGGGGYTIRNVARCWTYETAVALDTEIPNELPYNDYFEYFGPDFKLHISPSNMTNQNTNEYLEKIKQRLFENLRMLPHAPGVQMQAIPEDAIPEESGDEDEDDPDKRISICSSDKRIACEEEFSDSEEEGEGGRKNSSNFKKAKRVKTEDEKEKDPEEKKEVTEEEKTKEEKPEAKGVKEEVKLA
Histone deacetylase 1, sequence (Q13547 whole entry, the tested form may be a part): as above

With O=C(NO)c1ccc(COc2c(-c3ccccc3)c3ccccc3n(C3CCN(Cc4ccccc4)CC3)c2=O)cc1 as the compound, how does the IC50 [1] read?
Its IC50 is 0.87 µM.

And the inhibition at 1.5 h, 50 µM [2]?
The inhibition at 1.5 h, 50 µM was 79%.

And the inhibition at 1.5 h, 25 µM [3]?
The inhibition at 1.5 h, 25 µM was 67%.

What about the inhibition at 1.5 h, 10 µM [4] of the same compound?
The inhibition at 1.5 h, 10 µM was 46%.

And the inhibition at 1.5 h, 1 µM [5]?
Its inhibition at 1.5 h, 1 µM is less than 10%.

Which IC50 [1] does the source give for O=C(NO)c1ccc(COc2c(-c3ccccc3)c3ccccc3n(Cc3ccccc3)c2=O)cc1 here?
Its IC50 is 0.176 µM.

What about the inhibition at 1.5 h, 50 µM [2] of the same compound?
The inhibition at 1.5 h, 50 µM was 97%.

And the inhibition at 1.5 h, 25 µM [3]?
The inhibition at 1.5 h, 25 µM was 93%.

And the inhibition at 1.5 h, 10 µM [4]?
The inhibition at 1.5 h, 10 µM was 76%.

And the inhibition at 1.5 h, 1 µM [5]?
The inhibition at 1.5 h, 1 µM was 17%.

For COc1c(-c2ccccc2)c2ccccc2n(Cc2ccc(C(=O)NO)cc2)c1=O, which IC50 (Histone deacetylase 1) is on record?
Its IC50 is 4.5 µM.

And the IC50 [1]?
Its IC50 is 0.0616 µM.

And the IC50 (NIH3T3)?
The IC50 was 90 µM.

What about the solubility [6] of the same compound?
Its solubility is “Soluble”.

What about the remaining at 24 h, 250 µM [7] of the same compound?
The remaining at 24 h, 250 µM was greater than 95%.

And the Activity [8]?
The Activity was “Non-Toxic”.

What about the Activity [9] of the same compound?
Its Activity is “Non-Toxic”.

And the Activity [10]?
Its Activity is “Non-Toxic”.

What about the Activity [11] of the same compound?
The Activity was “Non-Toxic”.

Which IC50 (Histone deacetylase 1) does the source give for O=C(NO)c1ccc(COc2c(-c3ccccc3)c3ccccc3[nH]c2=O)cc1 here?
Its IC50 is 6.6 µM.

What about the IC50 [1] of the same compound?
The IC50 was 0.147 µM.

What about the IC50 (HCT-116 [12]) of the same compound?
The IC50 was 33.4 µM.

And the IC50 (HCT-116 [13])?
Its IC50 is 15 µM.

And the IC50 (U-937 [14])?
The IC50 was 27.9 µM.

And the viability at 50 µM (HCT-116 [15])?
The viability at 50 µM was 10%.

What about the Activity (U-937 [16]) of the same compound?
Its Activity is 60%.

What about the fold change (FC) [17] of the same compound?
Its fold change (FC) is greater than 9.

What about the fold change (FC) [18] of the same compound?
Its fold change (FC) is greater than 9.

And the “fold change (FC)” value [19]?
Its value is 2.

What about the “inhibition (INH)” value [20] of the same compound?
The value was “Active”.

And the inhibition [21]?
The inhibition was “Active”.

And the inhibition [22]?
The inhibition was “Active”.

— ChEMBL document CHEMBL4732101, “Novel quinolone-based potent and selective HDAC6 inhibitors: Synthesis, molecular modeling studies and biological investigation” (Eur J Med Chem, 2021)
